Measured values as given in ChEMBL document CHEMBL4393692, “Thiazolidinone/thiazole based hybrids - New class of antitrypanosomal agents” (Eur J Med Chem, 2019).

How the values were obtained:
[1] = tested on: Trypanosoma brucei gambiense; experiment: Antitrypanosomal activity against bloodstream form of Trypanosoma brucei gambiense Feo reduction in parasite growth after 72 hrs by resazurin dye based fluorescence assay; assay type: functional, organism-based
Procedure, shortened: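 Bloodstream parasites cultured in HMI9 with 10% FCS at 37°C under 5% CO2. Log-phase cells harvested at 3000xg, plated at 10^5 cells/ml with dilutions from 10 down to 0.625 µg/ml (DMSO stocks) for 72 h. Resazurin added at 45 µM final, fluorescence read after a further 4 h. Inhibition vs DMSO control. IC50 from dose-response curve, mean ± SD of three independent experiments.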

[2] = Cytotoxicity against human AB943 cells assessed as reduction in cell viability after 5 days resazurin dye based fluorescence assay; details: 120 h
Procedure, shortened: (§1)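 Human primary fibroblasts grown in RPMI with 25 mM HEPES pH 7.3 and 10% FCS, 37°C, 5% CO2. After trypsinisation, seeded at 5000 cells/well and incubated 24 h. Then washed and exposed to two-fold drug dilutions, final DMSO below 1%, for 5 days. Resazurin added, fluorescence read (ex 530/em 590 nm) after 4 h. Growth inhibition vs DMSO control. SI = IC50 fibroblast / IC50 T. b. gambiense.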

[3] = Selectivity index, ratio of IC50 for human AB943 cells to IC50 of bloodstream form of Trypanosoma brucei gambiense Feo; assay type: toxicity; details: read-out: Ratio IC50; procedure, shortened: as §1

Structure (SMILES) | IC50 [1] | IC50 [2] | selectivity ratio [3]
CCOC(=O)CSc1nn2cc(-c3ccccc3)nc2s1 | > 30 µM |  | 
CCc1nn2c(/C=N/N=C3/NC(=O)C(C)S3)c(-c3ccccc3)nc2s1 (stereo unspecified) | > 25 µM |  | 
CCc1nn2c(/C=N/N=C3\SC(CCOC(C)=O)C(=O)N3c3ccc(O)cc3)c(-c3ccc([N+](=O)[O-])cc3)nc2s1 (stereo unspecified) | 11.1 µM |  | 
C=CCSc1nn2c(/C=N/N=C3\SC(C)C(=O)N3c3ccc(O)cc3)c(-c3ccccc3)nc2s1 (stereo unspecified) | > 20 µM |  | 
O=[N+]([O-])c1ccc(-c2[nH]c3ccccc3c2/C=N/Nc2nc(-c3ccccc3)cs2)cc1 | 6 µM |  | 
CCc1nn2c(/C=N/NC(=S)Nc3ccc(O)cc3)c(-c3ccc([N+](=O)[O-])cc3)nc2s1 | 14.8 µM |  | 
C=CCSc1nn2c(/C=N/N=c3\sc(C(=O)OCC)c(C)n3-c3ccc(O)cc3)c(-c3ccccc3)nc2s1 | 0.631 µM | > 80 µM | > 130
C=CCSc1nn2c(/C=N/N=C3/NC(=O)C(C)S3)c(-c3ccccc3)nc2s1 (stereo unspecified) | 4.4 µM |  | 
C=CCSc1nn2c(/C=N/N=C3/NC(=O)C(CCOC(C)=O)S3)c(-c3ccccc3)nc2s1 (stereo unspecified) | 5.7 µM | 19.2 µM | 3
CCc1nn2c(/C=N/N=C3\SC(CC)C(=O)N3c3ccc(O)cc3)c(-c3ccccc3)nc2s1 (stereo unspecified) | > 20 µM |  | 
CCc1nn2c(/C=N/N=c3\scc(-c4ccc([N+](=O)[O-])cc4)n3-c3ccc(O)cc3)c(-c3ccc(Br)cc3)nc2s1 | 0.51 µM | > 70 µM | > 150
CCC1S/C(=N\N=C\c2c(-c3ccc(Cl)cc3)[nH]c3ccccc23)N(Cc2ccco2)C1=O (stereo unspecified) | 1.71 µM |  | 
CCOC(=O)c1sc(N/N=C/c2c(-c3ccc(Cl)cc3)[nH]c3ccccc23)nc1C | 0.53 µM | 20.5 µM | 39
C=CCSc1nn2c(/C=N/NC(=S)Nc3ccc(O)cc3)c(-c3ccccc3)nc2s1 | > 50 µM |  | 
CC(=O)OCCC1S/C(=N\N=C\c2c(-c3ccc(Cl)cc3)[nH]c3ccccc23)N(c2ccc(O)cc2)C1=O (stereo unspecified) | 0.38 µM | > 90 µM | > 240
C=CCSc1nn2c(/C=N/N=C3/NC(=O)C(CC(=O)O)S3)c(-c3ccccc3)nc2s1 (stereo unspecified) | > 20 µM |  | 
CC(=O)OCCC1S/C(=N\N=C\c2c(-c3ccc(Cl)cc3)[nH]c3ccccc23)N(Cc2ccco2)C1=O (stereo unspecified) | 1.59 µM |  | 
CCc1nn2c(/C=N/N=c3\scc(-c4ccc(Br)cc4)n3-c3ccc(O)cc3)c(-c3ccc([N+](=O)[O-])cc3)nc2s1 | 0.594 µM |  | 
O=C1N/C(=N/N=C/c2c(-c3ccc(Cl)cc3)[nH]c3ccccc23)SC1CCO (stereo unspecified) | 1.49 µM | 8.96 µM | 7
CCc1nn2c(/C=N/N=C3/NC(=O)C(CC)S3)c(-c3ccccc3)nc2s1 (stereo unspecified) | 3.7 µM |  | 
CCc1nn2c(/C=N/N=C3/NC(=O)C(CCOC(C)=O)S3)c(-c3ccccc3)nc2s1 (stereo unspecified) | 11.8 µM |  | 
C=CCSc1nn2c(/C=N/N=C3/NC(=O)CS3)c(-c3ccccc3)nc2s1 | 3.9 µM |  | 
CCOC(=O)CSc1nn2c(/C=N/N=C3/NC(=O)C(C)S3)c(-c3ccccc3)nc2s1 (stereo unspecified) | 3.9 µM |  | 
CCc1nn2c(/C=N/N=C3/NC(=O)C(CCOC(C)=O)S3)c(-c3ccc([N+](=O)[O-])cc3)nc2s1 (stereo unspecified) | 16.2 µM |  | 
C=CCSc1nn2c(C=O)c(-c3ccccc3)nc2s1 | 23.4 µM |  | 
Clc1ccc(-c2[nH]c3ccccc3c2/C=N/Nc2nc(-c3ccc(Br)cc3)cs2)cc1 | 1.52 µM |  | 

Structure (SMILES) | IC50 [1] | IC50 [2] | selectivity ratio [3]
CCc1nn2c(/C=N/N=c3/[nH]c(-c4ccc([N+](=O)[O-])cc4)cs3)c(-c3ccc([N+](=O)[O-])cc3)nc2s1 | 4.4 µM |  | 
CCc1nn2c(/C=N/N=C3\SC(CCOC(C)=O)C(=O)N3c3ccc(O)cc3)c(-c3ccc(Br)cc3)nc2s1 (stereo unspecified) | 1 µM | 11.2 µM | 11
O=[N+]([O-])c1ccc(-c2[nH]c3ccccc3c2/C=N/Nc2nc(-c3ccc(Br)cc3)cs2)cc1 | 2.3 µM | > 96.5 µM | > 40
CCOC(=O)c1s/c(=N\N=C\c2c(-c3ccc(Br)cc3)nc3sc(CC)nn23)n(-c2ccc(O)cc2)c1C | 1 µM |  | 
C=CCSc1nn2c(/C=N/N=C3\SC(CC)C(=O)N3c3ccc(O)cc3)c(-c3ccccc3)nc2s1 (stereo unspecified) | 3.6 µM | > 90 µM | > 26
CCc1nn2c(/C=N/N=c3\scc(-c4ccc([N+](=O)[O-])cc4)n3-c3ccc(O)cc3)c(-c3ccc([N+](=O)[O-])cc3)nc2s1 | 2.6 µM |  | 
C=CCSc1nn2c(/C=N/N=C3/NC(=O)C(CC)S3)c(-c3ccccc3)nc2s1 (stereo unspecified) | 20.6 µM |  | 
CC(=O)OCCC1S/C(=N\N=C\c2c(-c3ccc(Cl)cc3)[nH]c3ccccc23)NC1=O (stereo unspecified) | 1.34 µM |  | 
O=C1CS/C(=N\N=C\c2c(-c3ccccc3)[nH]c3ccccc23)N1 | 0.23 µM | 13.2 µM | 57
CCOC(=O)CSc1nn2c(/C=N/N=C3/NC(=O)C(CC)S3)c(-c3ccccc3)nc2s1 (stereo unspecified) | 9.2 µM |  | 
CCOC(=O)c1s/c(=N\N=C\c2c(-c3ccccc3)nc3sc(CC)nn23)n(-c2ccc(O)cc2)c1C | 0.745 µM | 51.5 µM | 69
CCc1nn2c(/C=N/N=C3/NC(=O)C(C)S3)c(-c3ccc(Br)cc3)nc2s1 (stereo unspecified) | 9.5 µM |  | 
CCc1nn2c(/C=N/N=C3\SC(C)C(=O)N3c3ccc(O)cc3)c(-c3ccc(Br)cc3)nc2s1 (stereo unspecified) | 1.5 µM |  | 
CC1S/C(=N\N=C\c2c(-c3ccc(Cl)cc3)[nH]c3ccccc23)N(c2ccc(O)cc2)C1=O (stereo unspecified) | 1.17 µM |  | 
CC1S/C(=N\N=C\c2c(-c3ccc(Br)cc3)[nH]c3ccccc23)NC1=O (stereo unspecified) | 1.35 µM |  | 
O=[N+]([O-])c1ccc(-c2[nH]c3ccccc3c2/C=N/N=c2\scc(-c3ccc([N+](=O)[O-])cc3)n2-c2ccc(O)cc2)cc1 | 1.5 µM |  | 
O=C1CS/C(=N\N=C\c2c(-c3ccc(Cl)cc3)[nH]c3ccccc23)N1c1ccc(O)cc1 | 0.82 µM | > 100 µM | > 130
CC1S/C(=N\N=C\c2c(-c3ccc(Cl)cc3)[nH]c3ccccc23)N(Cc2ccco2)C1=O (stereo unspecified) | 1.71 µM |  | 
CCc1nn2c(/C=N/N=C3/NC(=O)C(CCOC(C)=O)S3)c(-c3ccc(Br)cc3)nc2s1 (stereo unspecified) | 3.2 µM |  | 
CCOC(=O)c1s/c(=N\N=C\c2c(-c3ccccc3)nc3sc(CC)nn23)[nH]c1C | 2.7 µM |  | 
CCc1nn2c(/C=N/N=C3/NC(=O)C(CC)S3)c(-c3ccc(Br)cc3)nc2s1 (stereo unspecified) | 13.8 µM |  | 
CCc1nn2c(/C=N/NC(=S)Nc3ccc(O)cc3)c(-c3ccc(Br)cc3)nc2s1 | 1.5 µM |  | 
CCC1S/C(=N\N=C\c2c(-c3ccc([N+](=O)[O-])cc3)[nH]c3ccccc23)NC1=O (stereo unspecified) | 6.2 µM |  | 
CC1S/C(=N\N=C\c2c(-c3ccc([N+](=O)[O-])cc3)[nH]c3ccccc23)NC1=O (stereo unspecified) | 4.7 µM |  | 
O=C1CS/C(=N\N=C\c2c(-c3ccc(Cl)cc3)[nH]c3ccccc23)N1Cc1ccco1 | 7.31 µM |  | 
CCc1nn2c(/C=N/N=C3\SCC(=O)N3c3ccc(O)cc3)c(-c3ccccc3)nc2s1 | 9.2 µM |  | 

Structure (SMILES) | IC50 [1] | IC50 [2] | selectivity ratio [3]
CCc1nn2c(/C=N/N=c3\scc(-c4ccccc4)n3-c3ccc(O)cc3)c(-c3ccccc3)nc2s1 | 3 µM |  | 
C=CCSc1nn2c(/C=N/N=C3\SCC(=O)N3c3ccc(O)cc3)c(-c3ccccc3)nc2s1 | > 20 µM |  | 
CCOC(=O)c1s/c(=N\N=C\c2c(-c3ccc([N+](=O)[O-])cc3)nc3sc(CC)nn23)[nH]c1C | > 20 µM |  | 
CCc1nn2c(/C=N/N=C3/NC(=O)CS3)c(-c3ccccc3)nc2s1 | 18 µM |  | 
CCc1nn2cc(-c3ccccc3)nc2s1 | > 40 µM |  | 
C=CCSc1nn2c(/C=N/N=C3\SC(CCOC(C)=O)C(=O)N3c3ccc(O)cc3)c(-c3ccccc3)nc2s1 (stereo unspecified) | 1 µM |  | 
CCc1nn2c(/C=N/NC(N)=S)c(-c3ccc(Br)cc3)nc2s1 | > 25 µM |  | 
CCc1nn2c(/C=N/N=C3\SC(CC)C(=O)N3c3ccc(O)cc3)c(-c3ccc(Br)cc3)nc2s1 (stereo unspecified) | 1.5 µM |  | 
CCc1nn2c(/C=N/NC(N)=S)c(-c3ccccc3)nc2s1 | 20.9 µM |  | 
CCc1nn2c(/C=N/N=C3/NC(=O)C(CC)S3)c(-c3ccc([N+](=O)[O-])cc3)nc2s1 (stereo unspecified) | > 20 µM |  | 
CCc1nn2c(/C=N/NC(=S)Nc3ccc(O)cc3)c(-c3ccccc3)nc2s1 | 2.6 µM |  | 
CC(=O)OCCC1S/C(=N\N=C\c2c(-c3ccc(Br)cc3)[nH]c3ccccc23)NC1=O (stereo unspecified) | 1.36 µM |  | 
CCc1nn2c(/C=N/N=c3/[nH]c(-c4ccc([N+](=O)[O-])cc4)cs3)c(-c3ccc(Br)cc3)nc2s1 | 9.2 µM |  | 
CCc1nn2c(C=O)c(-c3ccccc3)nc2s1 | > 40 µM |  | 
C=CCSc1nn2c(/C=N/NC(N)=S)c(-c3ccccc3)nc2s1 | 6.1 µM |  | 
CCc1nn2c(/C=N/NC(N)=S)c(-c3ccc([N+](=O)[O-])cc3)nc2s1 | > 25 µM |  | 
CCC1S/C(=N\N=C\c2c(-c3ccc(Br)cc3)[nH]c3ccccc23)NC1=O (stereo unspecified) | 1.5 µM |  | 
CCC1S/C(=N\N=C\c2c(-c3ccc(Cl)cc3)[nH]c3ccccc23)NC1=O (stereo unspecified) | 1.42 µM |  | 
CCc1nn2c(/C=N/N=C3\SC(CCOC(C)=O)C(=O)N3c3ccc(O)cc3)c(-c3ccccc3)nc2s1 (stereo unspecified) | 2.7 µM |  | 
CCOC(=O)c1s/c(=N\N=C\c2c(-c3ccc(Br)cc3)nc3sc(CC)nn23)[nH]c1C | 7.4 µM |  | 
C=CCSc1nn2cc(-c3ccccc3)nc2s1 | 27.2 µM |  | 
CCc1nn2c(/C=N/N=C3\SC(C)C(=O)N3c3ccc(O)cc3)c(-c3ccccc3)nc2s1 (stereo unspecified) | 4.8 µM |  | 
CCc1nn2c(/C=N/N=c3/[nH]c(-c4ccc([N+](=O)[O-])cc4)cs3)c(-c3ccccc3)nc2s1 | 10.3 µM |  | 
CCOC(=O)c1sc(N/N=C/c2c(-c3ccc([N+](=O)[O-])cc3)[nH]c3ccccc23)nc1C | 0.74 µM |  | 
O=C1N/C(=N/N=C/c2c(-c3ccc(Br)cc3)[nH]c3ccccc23)SC1CCO (stereo unspecified) | 3.34 µM |  | 
